This is an account of results in ChEMBL document CHEMBL4390681, “Novel allosteric covalent inhibitors of bifunctional Cryptosporidium hominis TS-DHFR from parasitic protozoa identified by virtual screening” (Bioorg Med Chem Lett, 2019).

Molecules are shown by their SMILES. Changes are numbered by the printed parent chain. Activity calls are given as the source filed them. The rule behind the calls is not given here.

One test has as its system Cryptosporidium hominis. The experiment in a line: Ratio of inhibition of recombinant Cryptosporidium hominis TS-DHFR Cys44Ser mutant expressed in Escherichia coli PA414 to inhibition of recombinant Cryptosporidium hominis TS-DHFR expressed in Escherichia coli PA414.
The target of test [1] is T1, Bifunctional dihydrofolate reductase-thymidylate synthase (Cryptosporidium hominis) (UniProt A0A0S4TER9).
T1 sequence (whole entry): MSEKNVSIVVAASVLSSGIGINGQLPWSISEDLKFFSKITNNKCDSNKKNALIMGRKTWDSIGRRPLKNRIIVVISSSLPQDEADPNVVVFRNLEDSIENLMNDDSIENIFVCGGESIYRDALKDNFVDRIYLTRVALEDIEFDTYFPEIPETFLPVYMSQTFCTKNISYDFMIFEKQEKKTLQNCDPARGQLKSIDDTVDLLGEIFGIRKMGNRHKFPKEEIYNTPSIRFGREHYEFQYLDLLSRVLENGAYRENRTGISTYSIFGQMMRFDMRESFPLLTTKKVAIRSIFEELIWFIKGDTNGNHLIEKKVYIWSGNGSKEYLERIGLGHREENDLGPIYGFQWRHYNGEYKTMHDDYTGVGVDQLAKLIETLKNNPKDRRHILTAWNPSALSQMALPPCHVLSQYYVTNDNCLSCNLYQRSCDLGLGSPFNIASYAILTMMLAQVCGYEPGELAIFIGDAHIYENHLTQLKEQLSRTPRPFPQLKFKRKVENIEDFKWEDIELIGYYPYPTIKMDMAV
The experiment in a line: Inhibition of recombinant Cryptosporidium hominis TS-DHFR expressed in Escherichia coli PA414 assessed as reduction in DHFR steady state activity at 500 uM using [3',5',7,9-3H]-H2folate as substrate preincubated for 1 hr to 72 hrs before NADPH addition for 5 mins followed by substrate addition and measured after 5 mins by NADPH based radiometric chemical quench assay relative to control. Particulars: TDE = time-dependent effect. Put shortly: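 Compound at 500 µM was incubated with ChTS-DHFR for 1 h, 16 h, 48 h or 72 h before the radiometric DHFR reaction was initiated, to follow time-dependent inhibition. The standard assay uses a 10 min incubation.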

Test [2] deals with T2, Bifunctional dihydrofolate reductase-thymidylate synthase (Cryptosporidium hominis), A0A0S4TER9 [C44S].
T2 sequence (whole entry): T1 sequence (whole entry) with C44S
The experiment in a line: Inhibition of recombinant Cryptosporidium hominis TS-DHFR Cys44Ser mutant expressed in Escherichia coli PA414 assessed as reduction in DHFR steady state activity at 500 uM using [3',5',7,9-3H]-H2folate as substrate preincubated for 16 hrs before NADPH addition for 5 mins followed by substrate addition and measured after 5 mins by NADPH based radiometric chemical quench assay relative to control. In outline:
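Wild-type and Cys44Ser mutant ChTS-DHFR, each incubated 16 h with compound before the radiometric DHFR reaction was started. Read-out was percent DHFR activity.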

In test [3] the target is T3, Dihydrofolate reductase (Homo sapiens) (UniProt P00374).
T3 sequence (whole entry): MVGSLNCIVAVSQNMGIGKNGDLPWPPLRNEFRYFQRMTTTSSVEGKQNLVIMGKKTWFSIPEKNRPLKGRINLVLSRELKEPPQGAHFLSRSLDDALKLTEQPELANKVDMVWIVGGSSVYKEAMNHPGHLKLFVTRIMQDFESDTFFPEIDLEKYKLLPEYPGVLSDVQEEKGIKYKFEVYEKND
The experiment in a line: Inhibition of human DHFR assessed as decrease in DHFR steady state activity at 500 uM using [3',5',7,9-3H]-H2folate as substrate preincubated for 16 hrs before NADPH addition incubated for 5 mins followed by substrate addition and measured after 5 mins by NADPH based radiometric chemical quench assay relative to control. In outline: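 Radiometric DHFR steady-state assay with human DHFR. Compound and enzyme were incubated for 16 h before the reaction was started. Percent inhibition was read relative to control.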

For the compound `Cc1ccc(C(=O)Nc2cccc(S)c2)c(O)c1`, the Ratio in the test with Cryptosporidium hominis is 2. Moreover, the inhibition entry in test [1] was “Tde”; in test [2], 38%. Further, in test [3], the inhibition entry was “inactive”.

As a reminder, the inhibition is the change of the read-out against control, counted positive when it falls.
